From ChEMBL document CHEMBL3608251, “Probing the 'bipolar' nature of the carbonic anhydrase active site: aromatic sulfonamides containing 1,3-oxazol-5-yl moiety as picomolar inhibitors of cytosolic CA I and CA II isoforms” (Eur J Med Chem, 2015) come the findings set out here.

pKi: −log10 of the molar value.

Experiment [1] addresses Carbonic anhydrase 1 (Homo sapiens, UniProt P00915). As to the kind of experiment: Inhibition of human recombinant carbonic anhydrase 1 preincubated for 15 mins by stopped flow CO2 hydration method. Put shortly: (§1)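 Stopped-flow assay of CO2 hydration by in-house recombinant CA isoforms. Phenol red 0.2 mM read at 557 nm, in 20 mM Tris pH 8.3 with 20 mM Na2SO4 for constant ionic strength. CO2 1.7–17 mM; initial rates over 10–100 s, uncatalyzed rate subtracted. Inhibitor diluted in buffer down to 0.005 nM and preincubated with enzyme 15 min at room temperature. Ki by non-linear least squares with Cheng-Prusoff, mean of ≥3 determinations.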

The target in experiment [2] is Carbonic anhydrase 2 (Homo sapiens, UniProt P00918). In words: Inhibition of human recombinant carbonic anhydrase 2 preincubated for 15 mins by stopped flow CO2 hydration method.
Experiment [3] addresses Carbonic anhydrase 9 (Homo sapiens, UniProt Q16790). In words: Inhibition of human recombinant carbonic anhydrase 9 preincubated for 15 mins by stopped flow CO2 hydration method. Put shortly: as §1
The target in experiment [4] is Carbonic anhydrase 12 (Homo sapiens, UniProt O43570). In words: Inhibition of human recombinant carbonic anhydrase 12 preincubated for 15 mins by stopped flow CO2 hydration method. Summed up:
as §1

The species entered for experiment [5] is Homo sapiens. In words: Selectivity ratio of Ki for human recombinant carbonic anhydrase 2 to Ki for human recombinant carbonic anhydrase 1.
For experiment [6], the species on record is Homo sapiens. As to the kind of experiment: Selectivity ratio of Ki for human recombinant carbonic anhydrase 2 to Ki for human recombinant carbonic anhydrase 12.
The species entered for experiment [7] is Homo sapiens. In words: Selectivity ratio of Ki for human recombinant carbonic anhydrase 1 to Ki for human recombinant carbonic anhydrase 2.
The species named for experiment [8] is Homo sapiens. As to the kind of experiment: Selectivity ratio of Ki for human recombinant carbonic anhydrase 9 to Ki for human recombinant carbonic anhydrase 2.
For experiment [9], the species on record is Homo sapiens. In words: Selectivity ratio of Ki for human recombinant carbonic anhydrase 12 to Ki for human recombinant carbonic anhydrase 2.

Sequence of Carbonic anhydrase 1 (P00915 whole entry, canonical isoform): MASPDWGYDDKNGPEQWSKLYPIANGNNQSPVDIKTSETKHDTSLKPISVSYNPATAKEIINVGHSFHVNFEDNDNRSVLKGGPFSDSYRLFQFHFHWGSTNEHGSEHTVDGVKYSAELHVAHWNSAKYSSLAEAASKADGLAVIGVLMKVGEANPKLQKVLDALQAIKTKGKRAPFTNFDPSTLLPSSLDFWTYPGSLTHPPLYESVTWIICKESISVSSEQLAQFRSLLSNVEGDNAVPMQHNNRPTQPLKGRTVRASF
Sequence of Carbonic anhydrase 12 (O43570 whole entry): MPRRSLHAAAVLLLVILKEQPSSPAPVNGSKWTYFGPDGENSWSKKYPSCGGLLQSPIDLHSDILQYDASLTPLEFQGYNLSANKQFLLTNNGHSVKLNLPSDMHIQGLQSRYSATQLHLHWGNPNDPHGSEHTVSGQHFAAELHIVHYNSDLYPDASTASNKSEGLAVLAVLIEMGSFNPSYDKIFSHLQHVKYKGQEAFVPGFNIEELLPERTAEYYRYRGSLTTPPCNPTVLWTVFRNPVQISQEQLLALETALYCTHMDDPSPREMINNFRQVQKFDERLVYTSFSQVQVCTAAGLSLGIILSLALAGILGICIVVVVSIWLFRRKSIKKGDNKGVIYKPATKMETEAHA

Take `NS(=O)(=O)c1ccc(-c2cnc(C3CC3)o2)s1`: the pKi in experiment [1] was 6.89; in [2], 8.32; in experiment [3], 6.91; in experiment [4], 8.04. Further, the Ratio Ki in experiment [5] was determined as 1000.
In the case of `Cc1ccc(-c2cnc(C3CCC3)o2)cc1S(N)(=O)=O`, the pKi was 6.64 in experiment [1], 6.55 in experiment [2], 6.55 in [3] and 5.86 in experiment [4]. In addition, the Ratio Ki in [5] and in [6] was greater than 100000 each time.
On to `Cc1ncc(-c2ccc(S(N)(=O)=O)cc2)o1`, for which the negative-log Ki (pKi) was 7.02 in experiment [1], 7.64 in [3] and 8.07 in [4].
`COc1ccc(-c2cnc(C3CC3)o2)cc1S(N)(=O)=O`: the pKi was less than 5.00 in [1], 5.05 in experiment [2], 6.36 in [3] and 5.10 in experiment [4]. Moreover, the Ratio Ki in experiment [5] and in [6] was greater than 100000 throughout.
Turning to `COc1ccc(-c2cnc(C(=O)N3CCOCC3)o2)cc1S(N)(=O)=O`, the negative-log Ki (pKi) is less than 5.00 in experiment [1], 10.30 in experiment [2], 8.35 in experiment [3] and less than 5.00 in experiment [4]. Further, the Ratio Ki in experiment [5] and in experiment [6] was greater than 100000 throughout.
On to `Cc1ccc(-c2cnc(C3CC3)o2)cc1S(N)(=O)=O`, for which the negative logarithm of the Ki (pKi) in experiment [1] is 6.54; in experiment [2] it was 7.19; in experiment [4] it was 6.42. In addition, the Ratio Ki in [5] and in experiment [6] was greater than 100000 each time.
In the case of `Cc1ncc(-c2csc(S(N)(=O)=O)c2)o1`, the negative-log Ki (pKi) was 10.30 in experiment [1], 11.00 in experiment [2], 7.58 in experiment [3] and 8.44 in experiment [4]. In experiment [5], the Ratio Ki is 1000.
Regarding `COc1ccc(-c2cnc(C(=O)N3CCCC3)o2)cc1S(N)(=O)=O`, the negative logarithm of the Ki (pKi) is less than 5.00 in experiment [1], 11.00 in experiment [2], 8.39 in experiment [3] and 5.07 in experiment [4]. Also, the Ratio Ki in [5] and in experiment [6] was greater than 100000 each time.
As for `NS(=O)(=O)c1cc(-c2cnc(C(=O)N3CCOCC3)o2)cs1`, the pKi in experiment [1] is 10.05; in experiment [2], 10.52; in experiment [4], 8.04. In [5], the Ratio Ki is 1000.
Take `NS(=O)(=O)c1ccc(-c2cnc(C(=O)N3CCOCC3)o2)cc1`: the pKi in experiment [1] is 11.00; in experiment [2] it was 11.10; in [3] it was 8.80; in experiment [4], 8.16.
With `NS(=O)(=O)c1ccc(-c2cnc(C(=O)N3CCCC3)o2)s1`, the negative logarithm of the Ki (pKi) in [1] is 7.38; in experiment [2], 11.00; in [3] it was 7.73; in experiment [4] it was 8.17. Further, the Ratio Ki in [5] was found to be 1000.
In the case of `Cc1ncc(-c2ccc(C)c(S(N)(=O)=O)c2)o1`, the pKi was 7.34 in [1], 8.15 in experiment [2], 6.56 in experiment [3] and 6.61 in experiment [4]. The Ratio Ki in [5] and in [6] was greater than 100000 each time.
`Cc1ccc(-c2cnc(C(=O)N3CCCC3)o2)cc1S(N)(=O)=O`: the negative-log Ki (pKi) is 8.07 in experiment [1], 11.00 in experiment [2], 7.37 in [3] and 5.55 in [4]. The Ratio Ki in experiment [5] and in experiment [6] was greater than 100000 each time.
`NS(=O)(=O)c1ccc(-c2cnc(C(=O)N3CCCC3)o2)cc1`: the pKi is 11.00 in experiment [1], 11.05 in experiment [2], 8.77 in experiment [3] and 7.37 in [4].
On to `NS(=O)(=O)c1cc(-c2cnc(C3CCC3)o2)cs1`, for which the pKi was 8.05 in experiment [1], 11.00 in [2], 7.59 in experiment [3] and 8.18 in experiment [4]. In addition, in experiment [5], the Ratio Ki is 1000.
For `NS(=O)(=O)c1cc(-c2cnc(C(=O)N3CCCC3)o2)cs1` the same measures were 7.10, 10.70, 7.82, 7.19 and 1000.
Consider `NS(=O)(=O)c1ccc(-c2cnc(C3CCC3)o2)s1`, for which the results for the negative-log Ki (pKi) in experiment [1], in [2] and in experiment [4] were 7.43, 11.00 and 8.29, respectively. The Ratio Ki in experiment [5] was determined as 1000.
`NS(=O)(=O)c1ccc(-c2cnc(C3CC3)o2)cc1`: the pKi is 8.32 in [1], 11.00 in experiment [2], 8.49 in [3] and 8.21 in [4]. The Ratio Ki in [7], in [8] and in experiment [9] was 100 in each case.
With `Cc1ccc(-c2cnc(C(=O)N3CCOCC3)o2)cc1S(N)(=O)=O`, the pKi in experiment [1] was 7.23; in [2], 9.55; in experiment [3] it was 8.43; in experiment [4] it was 6.25. For the same molecule, the Ratio Ki in [5] and in [6] was greater than 100000 each time.
In the case of `COc1ccc(-c2cnc(C)o2)cc1S(N)(=O)=O`, the pKi in experiment [1] was less than 5.00; in [2], 5.35; in experiment [3] it was 6.56; in experiment [4], 5.45. The Ratio Ki in [5] and in [6] was greater than 100000 in each case.
For the molecule `COc1ccc(-c2cnc(C3CCC3)o2)cc1S(N)(=O)=O`, the negative-log Ki (pKi) is 5.21 in experiment [1], 7.24 in experiment [2] and 7.20 in experiment [4]. Further, the Ratio Ki in [5] and in experiment [6] was greater than 100000 each time.
As for `NS(=O)(=O)c1ccc(-c2cnc(C(=O)N3CCOCC3)o2)s1`, the figures for the pKi in [1], in experiment [3] and in [4] were 7.65, 7.44 and 7.52, respectively.
Regarding `NS(=O)(=O)c1cc(-c2cnc(C3CC3)o2)cs1`, the pKi was 7.66 in experiment [1], 8.60 in experiment [2] and 8.06 in [4]. For the same molecule, the Ratio Ki in [5] stood at 1000.
As for `NS(=O)(=O)c1ccc(-c2cnc(C3CCC3)o2)cc1`, the results for the pKi in experiment [1], in [2] and in experiment [4] were 7.26, 10.70 and 8.06, respectively. The Ratio Ki in experiment [7], in experiment [8] and in experiment [9] was 100 each time.
Take `Cc1ncc(-c2ccc(S(N)(=O)=O)s2)o1`: the negative logarithm of the Ki (pKi) in experiment [1] was 6.85; in experiment [2], 8.20; in experiment [3] it was 7.98; in experiment [4] it was 8.03. Further, the Ratio Ki in [5] worked out at 1000.

For orientation: pKi means −log10 of the Ki, conventionally taken in molar units.
